How the values were obtained:
Format in all cases: functional
Mus musculus [1] = species on record: Mus musculus; assay: Compound was tested at a dose of 400 nmol for the skin tumor initiating activity expressed as papillomas per mouse
Summary of the method: (§1)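 The initiator was applied topically to the shaved skin in 0.2 mL peroxide-free THF; controls received THF only. After 2 weeks, 3.4 nmol TPA in 0.2 mL acetone was given twice weekly. Papillomas were recorded weekly, with random histology. Means were compared by Student's t test.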

Mus musculus [2] = species on record: Mus musculus; assay: Compound was tested at a dose of 400 nmol for the skin tumor initiating activity expressed as percent of mice with papillomas; summary of the method: as §1
Mus musculus [3] = species on record: Mus musculus; assay: Compound was tested at a dose of 100 nmol for the skin tumor initiating activity expressed as percent of mice with papillomas; summary of the method: as §1
Mus musculus [4] = species on record: Mus musculus; assay: Compound was tested at a dose of 100 nmol for the skin tumor initiating activity expressed as papillomas per mouse; summary of the method: as §1

| SMILES | Activity (Mus musculus [1]) | Activity (Mus musculus [2]) [%] | Activity (Mus musculus [3]) [%] | Activity (Mus musculus [4]) |
| --- | --- | --- | --- | --- |
| O[C@H]1[C@H]2O[C@H]2c2c(ccc3cc4ccc5ccccc5c4cc23)[C@@H]1O | 3.95 | 92 | – | – |
| Cc1c2ccc3c(c2c(C)c2c1ccc1ccccc12)C=C[C@H](O)[C@H]3O | 14.7 | 100 | 93 | 9.9 |
| O[C@H]1C=Cc2c(ccc3cc4ccc5ccccc5c4cc23)[C@@H]1O | 0.65 | 39 | – | – |
| Cc1c2ccc3ccccc3c2c(C)c2c1ccc1ccccc12 | 17.3 | 97 | 97 | 8.4 |
| c1ccc2c(c1)ccc1cc3ccc4ccccc4c3cc12 [DIBENZO[A,J]ANTHRACENE] | 0.58 | 29 | – | – |

— ChEMBL document CHEMBL1124146, “Synthesis of the tumorigenic 3,4-dihydrodiol metabolites of dibenz[a,j]anthracene and 7,14-dimethyldibenz[a,j]anthracene” (1988)
